Source: PMC6175367 (Journal of Clinical Pharmacology, 2018)
Counter-ions that a name gives are not always drawn.

Assays:
[1] = Plasma pharmacokinetics after multiple oral administrations of imarikiren; assay type: in vivo, human
Summary of the method: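 Healthy males (nonelderly 20–45 y, elderly 65–85 y) took test compound or placebo tablets orally once daily for 7 days (80 or 160 mg). Fluids were withheld from 2 h pre-dose to 4 h post-dose. Plasma parent and metabolite were measured by HPLC‑MS/MS, with noncompartmental analysis on actual sampling times. Accumulation = 100 × AUC0‑tau day 7/day 1. Age effect: elderly−nonelderly difference in ln AUC0‑tau and Cmax, day 7, with 90%/95% CI.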

[2] = target: T1, plasma renin activity (PRA) (Homo sapiens, UniProt P00797); assay type: in vivo
T1 sequence (P00797 67-406): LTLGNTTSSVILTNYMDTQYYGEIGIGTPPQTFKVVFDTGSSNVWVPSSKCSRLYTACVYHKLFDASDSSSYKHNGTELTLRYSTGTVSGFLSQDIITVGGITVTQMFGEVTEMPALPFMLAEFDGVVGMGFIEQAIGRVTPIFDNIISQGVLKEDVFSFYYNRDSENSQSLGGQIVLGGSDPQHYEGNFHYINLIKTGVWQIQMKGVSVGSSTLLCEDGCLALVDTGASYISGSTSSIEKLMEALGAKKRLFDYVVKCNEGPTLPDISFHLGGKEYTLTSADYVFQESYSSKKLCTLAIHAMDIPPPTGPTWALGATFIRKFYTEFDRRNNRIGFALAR

[3] = system: plasma active renin concentration (PRC); experiment: Plasma active renin concentration; assay type: in vivo, human
Summary of the method: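 Healthy Japanese male volunteers (nonelderly 20‑45 y, elderly 65‑85 y) took test compound or placebo tablets orally once daily for 7 days, 30 min after starting breakfast with 200 mL water. Sodium-matched meals were given. Plasma active renin was measured by immunoradiometric assay at 1 h predose and 1, 2, 4, 6, 12 h postdose on days 1 and 7, 1 h predose on days 2‑6, and 23, 47, 71 h after the last dose.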

[4] = system: plasma angiotensin II concentration (AII); experiment: Plasma angiotensin II concentration; assay type: in vivo, human
Summary of the method: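 Double-blind, placebo-controlled once-daily oral tablet dosing for 7 days in healthy Japanese men (nonelderly 20‑45 y, elderly 65‑85 y), given 30 min after starting breakfast with 200 mL water, with uniform meals. Plasma angiotensin II was measured by radioimmunoassay at 1 h predose and 1‑12 h postdose on days 1 and 7, predose on days 2‑6, and up to 71 h after the last dose.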

[5] = Safety evaluation: adverse events, vital signs, weight, ECG, laboratory tests; assay type: in vivo, human
PRA [6] = conditions: ≥5 mg dose, CPH‐001 study; cited from earlier work
[7] = dose of up to 200 mg, healthy nonelderly adult male subjects, CPH‐001; cited from earlier work
[8] = single‐dose administration; cited from earlier work
PRA [9] = conditions: aliskiren 300 mg on day 1 and days 4‐10, Japanese and white subjects; cited from earlier work
[10] = imarikiren 80 mg, day 7, Cohort 3 vs Cohort 1
[11] = imarikiren 80 mg, nonelderly, listed as imarikiren
[12] = imarikiren 160 mg, nonelderly, listed as imarikiren
[13] = imarikiren 80 mg once daily 7 days, elderly (n = 9)
[14] = imarikiren 80 mg once daily 7 days, nonelderly (n = 9)
[15] = imarikiren 80 mg, nonelderly (2 of 9 subjects)
[16] = imarikiren 160 mg once daily 7 days, nonelderly (n = 9)

In the case of `COCCCCn1c(C(=O)N(CC(C)C)[C@@H]2CNC[C@H](C(=O)N3CCOCC3)C2)nc2ccccc21` [Imarikiren, Imarikiren hydrochloride], the Tmax ([1]; human, plasma, oral, 160 mg, median time to reach the maximum observed plasma concentration (Tmax), nonelderly subjects, all groups (80 and 160 mg), days 1 and 7) is reported as 1 to 2 h, the “CL/F, mean (SD)” value ([1]; imarikiren 80 mg oral once daily, elderly, Day 1) is reported as 15.2 (4.6) L/hr and the “CL/F, mean (SD)” value ([1]; imarikiren 80 mg oral once daily, elderly, Day 7) is reported as 14.1 (3.4) L/hr. For the same compound, the “CL/F, mean (SD)” value ([1]; imarikiren 80 mg oral once daily, nonelderly, Day 1) was 19.6 (3.6) L/hr, the “CL/F, mean (SD)” value ([1]; imarikiren 80 mg oral once daily, nonelderly, Day 7) was 21.5 (5.6) L/hr and the “AUC0‐tau higher in elderly than in nonelderly subjects” value [1, 10] was 52%. The “Cmax higher in elderly than in nonelderly subjects” value [1, 10] was 39%, the “Accumulation index (AUC) percentage (100 × AUC0‐tau day 7/AUC0‐inf day 1), mean (SD)” value (“Accumulation index (AUC) percentage … (SD)” for short) ([1]; imarikiren 80 mg, nonelderly) was 94.4 (21.8) % and the “Accumulation index (t1/2) percentage, mean (SD)” value ([1]; imarikiren 80 mg, nonelderly) was 116.4 (39.1) %. For the same compound, the “R(AUC), AUC accumulation factor percentage (100 × AUC0‐tau day 7/AUC0‐tau day 1), mean (SD)” value ([1]; imarikiren 80 mg, nonelderly) was 106.4 (22.4) %, the “Accumulation index (AUC) percentage … (SD)” value [1, 11] was 94.4% and the “R(AUC), AUC accumulation factor percentage (100 × AUC0‐tau day 7/AUC0‐tau day 1), mean (SD)” value [1, 11] was 106.4%. The “CL/F, mean (SD)” value ([1]; imarikiren 160 mg oral once daily, nonelderly, Day 1) was 19.7 (5.1) L/hr, the “CL/F, mean (SD)” value ([1]; imarikiren 160 mg oral once daily, nonelderly, Day 7) was 17.6 (3.3) L/hr and the “Accumulation index (AUC) percentage … (SD)” value ([1]; imarikiren 160 mg, nonelderly) was 114.2 (30.0) %. The “Accumulation index (t1/2) percentage, mean (SD)” value ([1]; imarikiren 160 mg, nonelderly) was 119.7 (34.3) %, the “R(AUC), AUC accumulation factor percentage (100 × AUC0‐tau day 7/AUC0‐tau day 1), mean (SD)” value ([1]; imarikiren 160 mg, nonelderly) was 123.0 (32.6) % and the “Accumulation index (AUC) percentage … (SD)” value [1, 12] was 114.2%. The “R(AUC), AUC accumulation factor percentage (100 × AUC0‐tau day 7/AUC0‐tau day 1), mean (SD)” value [1, 12] was 123.0%, the “Plasma concentration reached steady state (based on trough concentration)” value ([1]; multiple oral administration of 80 mg and 160 mg, nonelderly) was at most 7 days and the “Time after the last administration for which inhibition of PRA was maintained” value ([2]; 80 mg (nonelderly and elderly) and 160 mg (nonelderly), once daily for 7 days) was “at least 71 hours”. The “PRA inhibition with multiple dosing” value ([2]; for 7 days, sustained for nearly 3 days after the last administration) was “complete inhibition”, the “Change from baseline in PRC, mean (SD)” value ([3]; imarikiren 80 mg oral once daily, elderly, Day 2 (–1 hr)) was 78.3 (72.3) pg/mL and the “Change from baseline in PRC, mean (SD)” value ([3]; imarikiren 80 mg oral once daily, elderly, Day 7 (23 hrs)) was 154.4 (168.0) pg/mL. The “Change from baseline in PRC, mean (SD)” value ([3]; imarikiren 80 mg oral once daily, nonelderly, Day 2 (–1 hr)) was 169.3 (140.9) pg/mL, the “Change from baseline in PRC, mean (SD)” value ([3]; imarikiren 80 mg oral once daily, nonelderly, Day 7 (23 hrs)) was 247.1 (130.1) pg/mL and the “Change from baseline in PRC, mean (SD)” value ([3]; imarikiren 160 mg oral once daily, nonelderly, Day 2 (–1 hr)) was 129.5 (106.8) pg/mL. For the same compound, the “Change from baseline in PRC, mean (SD)” value ([3]; imarikiren 160 mg oral once daily, nonelderly, Day 7 (23 hrs)) was 487.3 (264.9) pg/mL, the “Change from baseline in AII” value ([4]; 80 mg, elderly, any time) was “no changes from baseline” and the “Change from baseline in AII” value ([4]; 160 mg, nonelderly, days 1 through 7) was “decreased from baseline”. The “Overall safety and tolerability” value ([5]; 80 or 160 mg for 7 days nonelderly, 80 mg elderly) was “safe and well tolerated”, the “Intensity of TEAEs” value ([5]; all TEAEs, with the exception of moderate urticaria in 1 nonelderly subject (80 mg)) was “mild in intensity” and the “Changes in ECG parameters” value ([5]; all cohorts) was “No obvious changes”. For the same compound, the “Serious TEAEs and deaths” value ([5]; all cohorts, during the study) was “no serious TEAEs and no deaths”, the “TEAEs reported, subjects” value ([5]; all nonelderly subjects who received imarikiren) was 22.2% and the “TEAEs related to the study drug, subjects” value (“TEAEs related” below) ([5]; all nonelderly subjects who received imarikiren (3 of 18 subjects)) was 16.7%. For the same compound, the “Subjects with any TEAEs” value [5, 13] was 3 (33.3) n (%), the “TEAE: Alanine aminotransferase increased” value [5, 13] was 1 (11.1) n (%) and the “TEAE: Aspartate aminotransferase increased” value [5, 13] was 1 (11.1) n (%). The “TEAE: Blood creatinine phosphokinase increased” value [5, 13] was 0 n (%), the “TEAE: Blood triglycerides increased” value [5, 13] was 0 n (%) and the “TEAE: Diarrhea” value [5, 13] was 1 (11.1) n (%). For the same compound, the “TEAE: Eye disorders” value [5, 13] was 0 n (%), the “TEAE: Feeling hot” value [5, 13] was 0 n (%) and the “TEAE: Gastrointestinal disorders” value [5, 13] was 1 (11.1) n (%). The “TEAE: General disorders and administration site conditions” value [5, 13] was 0 n (%), the “TEAE: Headache” value [5, 13] was 1 (11.1) n (%) and the “TEAE: Investigations” value [5, 13] was 2 (22.2) n (%). For the same compound, the “TEAE: Nervous system disorders” value [5, 13] was 1 (11.1) n (%), the “TEAE: Pruritus” value [5, 13] was 0 n (%) and the “TEAE: Skin and subcutaneous tissue disorders” value [5, 13] was 0 n (%). For the same compound, the “TEAE: Urticaria” value [5, 13] was 0 n (%), the “TEAE: Vision blurred” value [5, 13] was 0 n (%) and the “TEAE: White blood cell count decreased” value [5, 13] was 1 (11.1) n (%). The “TEAE: White blood cell count increased” value [5, 13] was 0 n (%), the “Subjects with any TEAEs” value [5, 14] was 2 (22.2) n (%) and the “TEAE: Alanine aminotransferase increased” value [5, 14] was 0 n (%). The “TEAE: Aspartate aminotransferase increased” value [5, 14] was 0 n (%), the “TEAE: Blood creatinine phosphokinase increased” value [5, 14] was 0 n (%) and the “TEAE: Blood triglycerides increased” value [5, 14] was 0 n (%). The “TEAE: Diarrhea” value [5, 14] was 0 n (%), the “TEAE: Eye disorders” value [5, 14] was 0 n (%) and the “TEAE: Feeling hot” value [5, 14] was 1 (11.1) n (%). For the same compound, the “TEAE: Gastrointestinal disorders” value [5, 14] was 0 n (%), the “TEAE: General disorders and administration site conditions” value [5, 14] was 1 (11.1) n (%) and the “TEAE: Headache” value [5, 14] was 0 n (%). For the same compound, the “TEAE: Investigations” value [5, 14] was 1 (11.1) n (%), the “TEAE: Nervous system disorders” value [5, 14] was 0 n (%) and the “TEAE: Pruritus” value [5, 14] was 1 (11.1) n (%). The “TEAE: Skin and subcutaneous tissue disorders” value [5, 14] was 2 (22.2) n (%), the “TEAE: Urticaria” value [5, 14] was 1 (11.1) n (%) and the “TEAE: Vision blurred” value [5, 14] was 0 n (%). The “TEAE: White blood cell count decreased” value [5, 14] was 0 n (%), the “TEAE: White blood cell count increased” value [5, 14] was 1 (11.1) n (%) and the “TEAEs related” value ([5]; imarikiren 80 mg, elderly (2 of 9 subjects)) was 22.2%. For the same compound, the “TEAEs reported, subjects” value ([5]; imarikiren 80 mg, elderly (3 of 9 subjects)) was 33.3%, the “TEAEs related” value [5, 15] was 22.2% and the “TEAEs reported, subjects” value [5, 15] was 22.2%. The “Subjects with any TEAEs” value [5, 16] was 2 (22.2) n (%), the “TEAE: Alanine aminotransferase increased” value [5, 16] was 2 (22.2) n (%) and the “TEAE: Aspartate aminotransferase increased” value [5, 16] was 0 n (%). For the same compound, the “TEAE: Blood creatinine phosphokinase increased” value [5, 16] was 0 n (%), the “TEAE: Blood triglycerides increased” value [5, 16] was 0 n (%) and the “TEAE: Diarrhea” value [5, 16] was 0 n (%). The “TEAE: Eye disorders” value [5, 16] was 0 n (%), the “TEAE: Feeling hot” value [5, 16] was 0 n (%) and the “TEAE: Gastrointestinal disorders” value [5, 16] was 0 n (%). For the same compound, the “TEAE: General disorders and administration site conditions” value [5, 16] was 0 n (%), the “TEAE: Headache” value [5, 16] was 0 n (%) and the “TEAE: Investigations” value [5, 16] was 2 (22.2) n (%). For the same compound, the “TEAE: Nervous system disorders” value [5, 16] was 0 n (%), the “TEAE: Pruritus” value [5, 16] was 0 n (%) and the “TEAE: Skin and subcutaneous tissue disorders” value [5, 16] was 0 n (%). For the same compound, the “TEAE: Urticaria” value [5, 16] was 0 n (%), the “TEAE: Vision blurred” value [5, 16] was 0 n (%) and the “TEAE: White blood cell count decreased” value [5, 16] was 0 n (%). The “TEAE: White blood cell count increased” value [5, 16] was 0 n (%), the “TEAEs related” value ([5]; imarikiren 160 mg, nonelderly (1 of 9 subjects)) was 11.1% and the “TEAEs reported, subjects” value ([5]; imarikiren 160 mg, nonelderly (2 of 9 subjects)) was 22.2%. For the same compound, the “Change in mean blood pressure” value ([5]; imarikiren groups, day 7 compared with baseline) was “decrease in mean blood pressure”, the “Inhibition of PRA after single oral administration” value (PRA [6]) was “completely inhibited PRA” and the “Tolerability of single dose” value [7] was “good tolerability”. The “Food effect on the PK” value [8] was “minimal effect”.
In the case of `COCCCOc1cc(C[C@@H](C[C@H](N)[C@@H](O)C[C@H](C(=O)NCC(C)(C)C(N)=O)C(C)C)C(C)C)ccc1OC` [aliskiren], the “PRA inhibition at steady state” value (PRA [9]) is listed as “incomplete PRA inhibition”.
